Measurements: ChEMBL document CHEMBL1157775, “Novel hexahydropyrrolo[3,4-c]pyrrole CCR5 antagonists” (Bioorg Med Chem Lett, 2010)
One block for each molecule: values may come before it.

Experiments:
[1] = Intrinsic clearance in rat liver microsomes assessed per mg of protein; assay type: ADME, Microsome
In short: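 Rat liver microsomes. Intrinsic clearance is expressed per mg protein. Values ≥90 µl/min were taken as high clearance.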

[2] = Intrinsic clearance in human liver microsomes assessed per mg of protein; assay type: ADME, Microsome
In short: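 Human liver microsomes. Intrinsic clearance is expressed as µl/min/mg protein.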

[3] = Permeability from apical to basolateral side of human Caco-2 cells after 21 days; assay type: ADME, cell-based; conditions: read-out: permeability
[4] = Oral bioavailability in rat at 10 mg/kg; assay type: ADME, organism-based; conditions: in vivo
In short: (§1)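 Rat PK. Single IV dose of 1 mg/kg and oral dose of 10 mg/kg. Oral AUC (ng·h/mL) and %F were derived from the PO arm. Clearance (mL/min/kg) was taken from the IV arm.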

[5] = Clearance in rat at 1 mg/kg, iv; assay type: ADME, organism-based; set-up: dose 1 mg/kg, route intravenous; conditions: in vivo; in short: as §1
[6] = AUC in rat at 10 mg/kg, po; assay type: ADME, organism-based; set-up: dose 10 mg/kg, route oral; conditions: plasma; in short: as §1
[7] = biological target: C-C chemokine receptor type 5 (Homo sapiens, UniProt P51681); assay: Binding affinity at CCR5 receptor by radiolabeled RANTES binding assay
Chain of C-C chemokine receptor type 5 (P51681 whole entry): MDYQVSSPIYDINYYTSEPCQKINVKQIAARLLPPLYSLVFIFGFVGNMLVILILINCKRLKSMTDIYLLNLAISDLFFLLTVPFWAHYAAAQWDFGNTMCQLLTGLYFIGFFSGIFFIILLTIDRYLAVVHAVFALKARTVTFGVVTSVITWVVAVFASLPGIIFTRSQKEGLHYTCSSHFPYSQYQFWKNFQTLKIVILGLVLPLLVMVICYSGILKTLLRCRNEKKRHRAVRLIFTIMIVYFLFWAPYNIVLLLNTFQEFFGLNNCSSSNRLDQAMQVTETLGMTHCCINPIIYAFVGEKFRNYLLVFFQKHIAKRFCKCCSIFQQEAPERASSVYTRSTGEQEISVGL

Caco-2 = assay: Efflux ratio of permeability from basolateral to apical over apical to basolateral side in human Caco-2 cells after 21 days; conditions: caco-2, 504 h
[8] = system: Human immunodeficiency virus 1; assay: Antiviral activity against HIV1 NL4-3 infected in human JC53-BL cells assessed as luciferase activity after 3 days post infection; assay type: functional, organism-based; conditions: Human immunodeficiency virus 1, NL4-3, JC53BL, 72 h
In short: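 Pseudotyped virus in culture supernatant was harvested after 2 days. It was used to infect JC53-BL reporter cells. Luciferase reporter activity was read 3 days post-infection. IC50 in nM is reported as the mean of two experiments.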

[9] = Oral bioavailability in dog at 10 mg/kg; assay type: ADME, organism-based, Canis lupus familiaris; conditions: in vivo
In short: (§2)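 Dog PK. Single IV dose of 1 mg/kg, then an oral dose of 10 mg/kg; one case used 1 mg/kg both IV and PO. AUC and %F were determined after the oral dose. Clearance (ml/min/kg) was determined from the IV dose.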

[10] = AUC in dog at 10 mg/kg, po; assay type: ADME, organism-based, Canis lupus familiaris; set-up: dose 10 mg/kg, route oral; conditions: plasma; in short: as §2
[11] = Clearance in dog at 1 mg/kg, iv; assay type: ADME, organism-based, Canis lupus familiaris; set-up: dose 1 mg/kg, route intravenous; conditions: in vivo; in short: as §2
[12] = Intrinsic clearance in dog liver microsomes assessed per mg of protein; assay type: ADME, Canis lupus familiaris, Microsome

SMILES: Cc1cc(=O)[nH]c(C)c1C(=O)N1C[C@H]2CN(CC[C@H](NC(=O)C3CCCC3)c3ccccc3)C[C@H]2C1
microsomal CLint [1]: 25 µL/min/mg
Ratio (Caco-2): 5
microsomal CLint [2]: 25 µL/min/mg
Papp A→B [3]: 0.5 ×10⁻⁶ cm/s
IC50 [8]: 6 nM
IC50 [7]: 30 nM

SMILES: CC(=O)N1C[C@H]2CN(CC[C@H](NC(=O)C3CCCC3)c3ccccc3)C[C@H]2C1
IC50 [8]: > 1000 nM
IC50 [7]: 465 nM

SMILES: Cc1cccc(Cl)c1C(=O)N1C[C@H]2CN(CC[C@H](NC(=O)C3CCCC3)c3ccccc3)C[C@H]2C1
microsomal CLint [2]: 264 µL/min/mg
IC50 [8]: 3 nM
IC50 [7]: 9 nM

SMILES: Cc1cccc(C)c1C(=O)N1C[C@H]2CN(CC[C@H](NC(=O)C3CCCC3)c3ccccc3)C[C@H]2C1
microsomal CLint [1]: 322 µL/min/mg
Ratio (Caco-2): 5
microsomal CLint [2]: 256 µL/min/mg
Papp A→B [3]: 4 ×10⁻⁶ cm/s
bioavailability [4]: 2.7%
clearance [5]: 134 mL/min/kg
IC50 [8]: 7 nM
AUC [6]: 31 ng·h/mL
IC50 [7]: 6 nM

SMILES: CC(=O)N[C@@H](CCN1C[C@@H]2CN(C(=O)c3c(C)cccc3C)C[C@@H]2C1)c1ccccc1
IC50 [8]: 132 nM
IC50 [7]: 15 nM

SMILES: Cc1cccc(C)c1C(=O)N1C[C@H]2CN(CC[C@H](NC(=O)C(C)C)c3ccccc3)C[C@H]2C1
IC50 [8]: 100 nM
IC50 [7]: 11 nM

SMILES: Cc1cccc(C)c1C(=O)N1C[C@H]2CN(CC[C@H](NC(=O)C3CCCCC3)c3ccccc3)C[C@H]2C1
IC50 [8]: 30 nM
IC50 [7]: 3 nM

SMILES: Cc1cccc(C)c1C(=O)N1C[C@H]2CN(CC[C@H](NC(=O)c3ccccc3)c3ccccc3)C[C@H]2C1
IC50 [8]: 124 nM
IC50 [7]: 8 nM

SMILES: Cc1cc[n+]([O-])c(C)c1C(=O)N1C[C@H]2CN(CC[C@H](NC(=O)C3CCCC3)c3ccccc3)C[C@H]2C1
microsomal CLint [1]: 12 µL/min/mg
Ratio (Caco-2): 300
microsomal CLint [2]: 6 µL/min/mg
Papp A→B [3]: 0.1 ×10⁻⁶ cm/s
IC50 [8]: 19 nM
IC50 [7]: 44 nM

SMILES: O=C(N[C@@H](CCN1C[C@@H]2CN(C(=O)c3c(Cl)cccc3Cl)C[C@@H]2C1)c1ccccc1)C1CCCC1
microsomal CLint [2]: 389 µL/min/mg
IC50 [8]: 92 nM
IC50 [7]: 14 nM

SMILES: Cc1cc(F)cc(C)c1C(=O)N1C[C@H]2CN(CC[C@H](NC(=O)C3CCCC3)c3ccccc3)C[C@H]2C1
microsomal CLint [1]: 517 µL/min/mg
microsomal CLint [2]: 236 µL/min/mg
IC50 [8]: 3 nM
IC50 [7]: 6 nM

SMILES: COc1cc(C)c(C(=O)N2C[C@H]3CN(CC[C@H](NC(=O)C4CCCC4)c4ccccc4)C[C@H]3C2)c(C)c1
microsomal CLint [1]: 236 µL/min/mg
Ratio (Caco-2): 2
microsomal CLint [2]: 241 µL/min/mg
Papp A→B [3]: 33 ×10⁻⁶ cm/s
IC50 [8]: 0.4 nM
IC50 [7]: 26 nM

SMILES: Cc1cccc(C)c1C(=O)N1C[C@H]2CN(CC[C@H](NC(=O)c3ccoc3)c3ccccc3)C[C@H]2C1
IC50 [8]: 85 nM
IC50 [7]: 18 nM

SMILES: Cc1cccc(C)c1C(=O)N1C[C@H]2CN(CC[C@H](NC(=O)C3CCOC3)c3ccccc3)C[C@H]2C1 (some centres undefined)
IC50 [8]: 101 nM
IC50 [7]: 15 nM

SMILES: CCO/N=C(\c1ccc(Br)cc1)C1CCN(C2(C)CCN(C(=O)c3c(C)cccc3C)CC2)CC1
IC50 [8]: 4 nM
IC50 [7]: 6 nM

SMILES: Cc1nnc(C(C)C)n1[C@H]1C[C@H]2CC[C@@H](C1)N2CC[C@H](NC(=O)C1CCC(F)(F)CC1)c1ccccc1 [MARAVIROC]
IC50 [8]: 3 nM

The remaining lines, values ahead:

microsomal CLint [1]: 51 µL/min/mg
microsomal CLint [2]: 35 µL/min/mg
Papp A→B [3]: 1.3 ×10⁻⁶ cm/s
bioavailability [4]: 17%
clearance [5]: 131 mL/min/kg
AUC [6]: 309 ng·h/mL
IC50 [7]: 14 nM
SMILES: Cc1ncnc(C)c1C(=O)N1C[C@H]2CN(CC[C@H](NC(=O)C3CCCC3)c3ccccc3)C[C@H]2C1

microsomal CLint [1]: 61 µL/min/mg
microsomal CLint [2]: 60 µL/min/mg
IC50 [8]: 3 nM
IC50 [7]: 20 nM
SMILES: Cc1ncnc(C)c1C(=O)N1C[C@H]2CN(CC[C@H](NC(=O)CC3CC(F)(F)C3)c3ccccc3)C[C@H]2C1

microsomal CLint [1]: 144 µL/min/mg
microsomal CLint [2]: 227 µL/min/mg
Papp A→B [3]: 3 ×10⁻⁶ cm/s
IC50 [7]: 12 nM
SMILES: Cc1cc(C#N)nc(C)c1C(=O)N1C[C@H]2CN(CC[C@H](NC(=O)C3CCCC3)c3ccccc3)C[C@H]2C1

IC50 [8]: 545 nM
IC50 [7]: 19 nM
SMILES: Cc1noc(C)c1C(=O)N1C[C@H]2CN(CC[C@H](NC(=O)C3CCCC3)c3ccccc3)C[C@H]2C1

IC50 [8]: 9 nM
IC50 [7]: 4 nM
SMILES: Cc1cccc(C)c1C(=O)N1C[C@H]2CN(CC[C@H](NC(=O)C3CCC(F)(F)CC3)c3ccccc3)C[C@H]2C1

IC50 [8]: 39 nM
IC50 [7]: 7 nM
SMILES: Cc1cccc(C)c1C(=O)N1C[C@H]2CN(CC[C@H](NC(=O)C3CCC3)c3ccccc3)C[C@H]2C1

microsomal CLint [1]: 89 µL/min/mg
microsomal CLint [2]: 67 µL/min/mg
Papp A→B [3]: 4 ×10⁻⁶ cm/s
bioavailability [4]: 6.4%
clearance [5]: 151 mL/min/kg
AUC [6]: 65 ng·h/mL
IC50 [7]: 7 nM
SMILES: Cc1ccnc(C)c1C(=O)N1C[C@H]2CN(CC[C@H](NC(=O)C3CCCC3)c3ccccc3)C[C@H]2C1

microsomal CLint [1]: 46 µL/min/mg
microsomal CLint [2]: 83 µL/min/mg
bioavailability [9]: 103%
bioavailability [4]: 15%
clearance [5]: 99 mL/min/kg
AUC [10]: 4210 ng·h/mL
IC50 [8]: 6 nM
clearance [11]: 44 mL/min/kg
microsomal CLint [12]: 30 µL/min/mg
AUC [6]: 215 ng·h/mL
IC50 [7]: 27 nM
SMILES: Cc1ncnc(C)c1C(=O)N1C[C@H]2CN(CC[C@H](NC(=O)CC3CCC(F)(F)CC3)c3ccccc3)C[C@H]2C1

microsomal CLint [1]: 24 µL/min/mg
microsomal CLint [2]: 113 µL/min/mg
IC50 [8]: 1.1 nM
IC50 [7]: 12 nM
SMILES: Cc1ncnc(C)c1C(=O)N1C[C@H]2CN(CC[C@H](NC(=O)CC3CCC(F)(F)CC3)c3cccc(F)c3)C[C@H]2C1

microsomal CLint [2]: 45 µL/min/mg
IC50 [8]: 41 nM
IC50 [7]: 30 nM
SMILES: Cc1ncnc(C)c1C(=O)N1C[C@H]2CN(CC[C@H](NC(=O)CC3CC(F)(F)C3)c3cc(F)cc(F)c3)C[C@H]2C1

microsomal CLint [1]: 31 µL/min/mg
microsomal CLint [2]: 30 µL/min/mg
IC50 [8]: 203 nM
IC50 [7]: 34 nM
SMILES: Cc1ncnc(C)c1C(=O)N1C[C@H]2CN(CC[C@H](NC(=O)CC3CC(F)(F)C3)c3cccc(C#N)c3)C[C@H]2C1
